pEC50, pKi: −log10 of the molar value. Calls of active or inactive are those of the source. The rule behind the calls is not given here.
Key:
Albumin = Albumin (Homo sapiens, UniProt P02768); assay: Binding affinity to human serum albumin at 5 uM after 12 mins by HPLC-MS analysis relative to control; format: ADME; details: isolated protein, 0.2 h
CYP2D6 = CYP2D6 (Homo sapiens, UniProt P10635); assay: Inhibition of human recombinant microsomal CYP2D6 using {3-[2-(N,N-diethyl-N-methylamino)ethyl]-7-methoxy-4-methylcoumarin} as substrate assessed as remaining activity at 10 uM after 30 mins by spectrofluorimetric analysis relative to control; format: ADME; details: read-out: Activity
[1] = Half life in human liver microsomes at 1 to 5 uM by HPLC-MS analysis; format: ADME, Microsome
Summary of the method: (§1)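 Incubation mixtures pre-equilibrated at 37 °C with NADPH and MgCl2, then rat or human liver microsomes added to start the reaction. Aliquots were withdrawn and quenched at several time points, and percent parent remaining was measured by HPLC-MS and plotted against time. t1/2 was taken from the slope of peak area over time and used to calculate CLint.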

[2] = Intrinsic clearance in human liver microsomes at 1 to 5 uM by HPLC-MS analysis; format: ADME, Microsome; details: read-out: CLH; summary of the method: as §1
[3] = Intrinsic clearance in Sprague-Dawley rat liver microsomes at 1 to 5 uM by HPLC-MS analysis; format: ADME, Microsome; details: read-out: CLH; summary of the method: as §1
[4] = Half life in Sprague-Dawley rat liver microsomes at 1 to 5 uM by HPLC-MS analysis; format: ADME, Microsome; summary of the method: as §1
Mus musculus [5] = organism: Mus musculus; assay: Hypothermic activity in Swiss mouse assessed as change in rectal temperature after 60 mins; format: functional; details: 1 h, read-out: MED
[6] = target: T1, 5-hydroxytryptamine receptor 1A (Homo sapiens, UniProt P08908); assay: Partial agonist activity at human 5-HT1A receptor expressed in human HeLa cells assessed as inhibition of forskolin-stimulated cAMP formation after 10 mins by RIA; format: functional, cell-based
T1 sequence (P08908 whole entry): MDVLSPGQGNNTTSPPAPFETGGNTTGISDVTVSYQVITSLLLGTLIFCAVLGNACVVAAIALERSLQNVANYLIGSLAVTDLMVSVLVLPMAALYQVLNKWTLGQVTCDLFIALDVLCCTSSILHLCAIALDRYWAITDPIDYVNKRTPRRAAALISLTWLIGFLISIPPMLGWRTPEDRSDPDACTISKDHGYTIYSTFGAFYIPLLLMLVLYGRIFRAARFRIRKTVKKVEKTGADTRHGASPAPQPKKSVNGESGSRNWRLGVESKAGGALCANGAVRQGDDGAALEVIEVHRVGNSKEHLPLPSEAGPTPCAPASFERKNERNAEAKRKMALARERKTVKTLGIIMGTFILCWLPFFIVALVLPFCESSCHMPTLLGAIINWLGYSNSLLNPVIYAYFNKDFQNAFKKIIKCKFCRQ

[7] = target: T2, 5-hydroxytryptamine receptor 1A (Rattus norvegicus, UniProt P19327); assay: Displacement of [3H]-8-OH-DPAT from 5-HT1A receptor in Sprague-Dawley rat cerebral cortex after 15 mins; format: tissue-based
T2 sequence (P19327 whole entry): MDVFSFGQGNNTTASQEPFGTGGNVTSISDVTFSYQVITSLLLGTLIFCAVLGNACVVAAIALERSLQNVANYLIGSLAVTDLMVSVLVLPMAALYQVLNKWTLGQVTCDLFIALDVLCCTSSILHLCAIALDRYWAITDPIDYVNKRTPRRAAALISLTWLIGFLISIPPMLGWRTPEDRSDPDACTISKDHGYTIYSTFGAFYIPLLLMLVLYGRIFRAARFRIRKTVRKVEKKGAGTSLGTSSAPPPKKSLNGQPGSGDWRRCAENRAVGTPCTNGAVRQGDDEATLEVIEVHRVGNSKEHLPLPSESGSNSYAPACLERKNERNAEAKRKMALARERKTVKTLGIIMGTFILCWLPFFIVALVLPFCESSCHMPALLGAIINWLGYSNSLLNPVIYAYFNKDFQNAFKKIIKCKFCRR

[8] = target: 5-hydroxytryptamine receptor 7 (Rattus norvegicus, UniProt P32305); assay: Displacement of [3H]-5-CT from 5-HT7 receptor in Sprague-Dawley rat hypothalamus after 120 mins
[9] = target: 5-hydroxytryptamine receptor 4 (Rattus norvegicus, UniProt Q62758); assay: Displacement of [3H]GR113808 from 5-HT4 receptor in Sprague-Dawley rat striatum after 30 mins
[10] = target: T3, 5-hydroxytryptamine receptor 3A (Rattus norvegicus, UniProt P35563); assay: Displacement of [3H]LY 278584 from 5-HT3 receptor in Sprague-Dawley rat cerebral cortex after 30 mins; format: tissue-based
T3 sequence (P35563 whole entry): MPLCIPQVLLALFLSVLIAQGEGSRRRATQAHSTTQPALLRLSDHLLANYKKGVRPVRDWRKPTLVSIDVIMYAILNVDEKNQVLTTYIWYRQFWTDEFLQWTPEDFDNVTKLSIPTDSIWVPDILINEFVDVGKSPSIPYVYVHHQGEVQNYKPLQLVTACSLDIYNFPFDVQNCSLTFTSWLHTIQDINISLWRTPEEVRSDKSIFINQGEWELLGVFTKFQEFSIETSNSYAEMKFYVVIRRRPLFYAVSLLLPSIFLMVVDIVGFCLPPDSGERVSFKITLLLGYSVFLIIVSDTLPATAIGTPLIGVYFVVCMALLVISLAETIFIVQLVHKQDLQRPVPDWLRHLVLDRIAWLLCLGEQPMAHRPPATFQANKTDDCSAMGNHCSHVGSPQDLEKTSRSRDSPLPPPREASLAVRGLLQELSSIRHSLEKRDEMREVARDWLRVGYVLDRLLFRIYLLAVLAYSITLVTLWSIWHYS

[11] = target: 5-hydroxytryptamine receptor 2A (Rattus norvegicus, UniProt P14842); assay: Displacement of [3H]ketanserin from 5-HT2A receptor in Sprague-Dawley rat frontal cortex after 15 mins; format: tissue-based
Mus musculus [12] = assay: Antinociceptive activity in CD-1 mouse assessed as reduction of formalin-induced paw licking activity at 100 mg/kg, ip administered 15 mins prior to formalin-challenge measured after 5 to 30 mins; format: functional, organism-based; parameters: dose 100 mg/kg
Summary of the method: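 Formalin injected intradermally in mice. Formalin-induced nociceptive behaviour is scored separately in the early and late phases of the test.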

Mus musculus [13] = assay: Antinociceptive activity in CD-1 mouse assessed as reduction of formalin-induced paw licking activity at 3 mg/kg, ip administered 15 mins prior to formalin-challenge measured after 15 to 30 mins; format: functional, organism-based; parameters: dose 3 mg/kg
[14] = target: T1, 5-hydroxytryptamine receptor 1A; assay: Agonist activity at human 5-HT1A receptor expressed in human HeLa cells assessed as inhibition of forskolin-stimulated cAMP formation after 10 mins by RIA; format: functional, cell-based

Chain of Albumin (P02768 whole entry): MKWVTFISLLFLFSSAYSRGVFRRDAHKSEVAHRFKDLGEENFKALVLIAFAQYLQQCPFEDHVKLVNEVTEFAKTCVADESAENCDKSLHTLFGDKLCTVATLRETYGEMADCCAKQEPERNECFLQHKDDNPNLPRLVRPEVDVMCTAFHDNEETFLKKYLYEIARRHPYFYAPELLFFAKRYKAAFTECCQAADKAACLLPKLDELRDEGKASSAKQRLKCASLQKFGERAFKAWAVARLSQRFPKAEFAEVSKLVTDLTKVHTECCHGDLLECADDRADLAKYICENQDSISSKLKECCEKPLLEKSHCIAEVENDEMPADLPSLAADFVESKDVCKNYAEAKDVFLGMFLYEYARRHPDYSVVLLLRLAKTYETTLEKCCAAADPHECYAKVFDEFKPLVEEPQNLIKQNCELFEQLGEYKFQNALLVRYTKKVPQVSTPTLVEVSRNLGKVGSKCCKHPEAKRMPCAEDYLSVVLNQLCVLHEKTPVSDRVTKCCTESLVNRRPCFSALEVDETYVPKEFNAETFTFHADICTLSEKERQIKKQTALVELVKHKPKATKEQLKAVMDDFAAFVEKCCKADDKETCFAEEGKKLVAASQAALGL
Chain of 5-hydroxytryptamine receptor 4 (Q62758 whole entry): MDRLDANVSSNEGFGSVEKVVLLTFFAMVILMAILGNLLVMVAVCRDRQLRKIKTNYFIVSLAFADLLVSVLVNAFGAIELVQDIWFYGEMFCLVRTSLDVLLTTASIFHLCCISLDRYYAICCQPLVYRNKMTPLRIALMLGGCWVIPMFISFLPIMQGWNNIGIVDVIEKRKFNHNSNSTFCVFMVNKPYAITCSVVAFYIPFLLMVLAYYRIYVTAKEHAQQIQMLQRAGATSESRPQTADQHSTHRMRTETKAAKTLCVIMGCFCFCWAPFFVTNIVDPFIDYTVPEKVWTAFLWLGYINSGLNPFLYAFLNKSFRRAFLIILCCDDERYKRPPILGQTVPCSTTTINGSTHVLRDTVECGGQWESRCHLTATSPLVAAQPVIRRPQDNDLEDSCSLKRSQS
Chain of CYP2D6 (P10635 whole entry): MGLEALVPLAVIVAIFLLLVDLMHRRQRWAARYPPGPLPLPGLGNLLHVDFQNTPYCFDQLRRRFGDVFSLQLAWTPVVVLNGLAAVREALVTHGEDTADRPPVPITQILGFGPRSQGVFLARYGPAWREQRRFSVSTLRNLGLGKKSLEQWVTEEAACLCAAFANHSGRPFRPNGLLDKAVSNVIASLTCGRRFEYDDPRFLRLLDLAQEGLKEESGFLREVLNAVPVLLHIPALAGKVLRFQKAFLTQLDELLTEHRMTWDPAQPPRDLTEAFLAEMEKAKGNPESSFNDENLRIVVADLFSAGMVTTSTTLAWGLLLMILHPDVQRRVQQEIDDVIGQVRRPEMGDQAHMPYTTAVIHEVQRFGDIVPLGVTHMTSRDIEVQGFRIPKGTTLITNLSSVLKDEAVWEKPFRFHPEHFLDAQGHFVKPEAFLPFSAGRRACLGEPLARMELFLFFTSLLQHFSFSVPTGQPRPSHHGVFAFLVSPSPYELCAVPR
Chain of 5-hydroxytryptamine receptor 2A (P14842 whole entry): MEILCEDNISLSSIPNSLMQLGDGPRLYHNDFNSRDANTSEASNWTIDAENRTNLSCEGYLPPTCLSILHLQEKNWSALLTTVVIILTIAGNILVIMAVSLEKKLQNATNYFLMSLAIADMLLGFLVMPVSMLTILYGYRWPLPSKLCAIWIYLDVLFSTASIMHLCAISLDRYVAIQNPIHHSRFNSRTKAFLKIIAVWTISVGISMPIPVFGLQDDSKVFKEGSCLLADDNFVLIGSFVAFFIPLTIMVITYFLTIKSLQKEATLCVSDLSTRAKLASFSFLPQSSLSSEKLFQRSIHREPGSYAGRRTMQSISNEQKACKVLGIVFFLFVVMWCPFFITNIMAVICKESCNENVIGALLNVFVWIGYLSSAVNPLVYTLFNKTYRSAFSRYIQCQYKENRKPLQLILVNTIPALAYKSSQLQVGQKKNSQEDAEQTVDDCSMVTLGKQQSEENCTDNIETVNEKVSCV
Chain of 5-hydroxytryptamine receptor 7 (P32305 whole entry): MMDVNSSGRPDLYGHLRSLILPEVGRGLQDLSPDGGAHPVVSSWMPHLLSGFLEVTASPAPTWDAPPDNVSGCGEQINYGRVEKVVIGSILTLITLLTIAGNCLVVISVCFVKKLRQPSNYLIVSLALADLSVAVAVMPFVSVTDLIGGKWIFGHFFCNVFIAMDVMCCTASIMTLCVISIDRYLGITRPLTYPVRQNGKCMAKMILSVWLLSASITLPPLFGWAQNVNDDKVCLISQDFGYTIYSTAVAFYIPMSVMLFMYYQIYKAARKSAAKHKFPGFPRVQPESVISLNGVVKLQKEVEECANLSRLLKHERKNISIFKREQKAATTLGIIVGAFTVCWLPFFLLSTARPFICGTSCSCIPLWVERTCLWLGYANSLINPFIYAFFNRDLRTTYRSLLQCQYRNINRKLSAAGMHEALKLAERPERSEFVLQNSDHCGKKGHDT

| SMILES | pKi [7] | pKi [8] | pKi [9] | pKi [10] | pKi [11] | further results |
| --- | --- | --- | --- | --- | --- | --- |
| CCc1ccccc1OCCNCCCCN1C(=O)C2CCCN2C1=O.Cl (configuration not stated) | 7.77 | 6.73 | < 6.00 | < 6.00 | 6.44 | Activity (Albumin): 55%; activity at 0.5 h, 10 µM (CYP2D6): 13%; half-life at up to 5 µM [1]: 2.28 h; CLint scaled at up to 5 µM [2]: 4.6 mL/min/kg; CLint scaled at up to 5 µM [3]: 131 mL/min/kg; half-life at up to 5 µM [4]: 0.178 h; minimal effective dose (Mus musculus [5]): 10 mg/kg; pEC50 [6]: 5.92 |
| Cc1cccc(OCCNCCCCN2C(=O)C3CCCN3C2=O)c1C (configuration not stated) | 7.35 | < 6.00 | < 6.00 | < 6.00 | 6.51 | – |
| O=C1C2CCCN2C(=O)N1CCCCNCCOc1ccccc1-c1ccccc1 (configuration not stated) | 7.59 | 7.00 | < 6.00 | < 6.00 | < 6.00 | – |
| NCC1(CC(=O)O)CCCCC1 | – | – | – | – | – | Activity (Mus musculus [12]): Active |
| CCc1cccc(OCCNCCCCN2C(=O)C3CCCN3C2=O)c1 (configuration not stated) | 7.52 | < 6.00 | < 6.00 | < 6.00 | < 6.00 | – |
| O=C1C2CCCN2C(=O)N1CCCCNCCOc1cccc2cccnc12 (configuration not stated) | 7.36 | 7.82 | < 6.00 | < 6.00 | < 6.00 | – |
| O=C1C2CCCN2C(=O)N1CCCCNCCOc1cccc(-c2ccccc2)c1 (configuration not stated) | 7.14 | – | – | – | – | – |
| O=C1C2CCCN2C(=O)N1CCCCNCCOc1ccc2ccccc2c1 (configuration not stated) | 7.39 | < 6.00 | < 6.00 | < 6.00 | 6.37 | – |
| COc1ccccc1CNCCCCN1C(=O)C2CCCN2C1=O (configuration not stated) | < 6.00 | – | – | – | – | – |
| N#Cc1cccc(OCCNCCCCN2C(=O)C3CCCN3C2=O)c1 (configuration not stated) | < 6.00 | – | – | – | – | – |
| Cl.O=C1C2CCCN2C(=O)N1CCCCNCCOc1cccc2ccccc12 (configuration not stated) | – | – | < 6.00 | < 6.00 | 7.39 | Activity (Mus musculus [13]): Active; Activity (Albumin): 60%; activity at 0.5 h, 10 µM (CYP2D6): 6%; half-life at up to 5 µM [1]: 2.05 h; CLint scaled at up to 5 µM [2]: 5.1 mL/min/kg; CLint scaled at up to 5 µM [3]: 171 mL/min/kg; half-life at up to 5 µM [4]: 0.135 h; minimal effective dose (Mus musculus [5]): 10 mg/kg; pEC50 [14]: 7.35 |
| O=C1C2CCCN2C(=O)N1CCCCNCCOc1ccc(C(F)(F)F)cc1 (configuration not stated) | < 6.00 | – | – | – | – | – |
| COc1cccc(OCCNCCCCN2C(=O)C3CCCN3C2=O)c1 (configuration not stated) | 7.47 | < 6.00 | < 6.00 | < 6.00 | < 6.00 | – |
| O=C1C2CCCN2C(=O)N1CCCCNCCOc1ccc(Br)cc1 (configuration not stated) | < 6.00 | – | – | – | – | – |
| Cl.O=C1C2CCCN2C(=O)N1CCCCNCCOc1ccccc1 (configuration not stated) | – | < 6.00 | < 6.00 | < 6.00 | < 6.00 | Activity (Mus musculus [13]): Active; Activity (Albumin): 38%; activity at 0.5 h, 10 µM (CYP2D6): 24%; half-life at up to 5 µM [1]: 2.52 h; CLint scaled at up to 5 µM [2]: 4.1 mL/min/kg; CLint scaled at up to 5 µM [3]: 140 mL/min/kg; half-life at up to 5 µM [4]: 0.167 h; minimal effective dose (Mus musculus [5]): 2.5 mg/kg |
| N#Cc1ccccc1OCCNCCCCN1C(=O)C2CCCN2C1=O (configuration not stated) | < 6.00 | – | – | – | – | – |

| SMILES | pKi [7] | pKi [8] | pKi [9] | pKi [10] | pKi [11] | further results |
| --- | --- | --- | --- | --- | --- | --- |
| O=C1C2CCCN2C(=O)N1CCCCNCCOc1cccc(C(F)(F)F)c1 (configuration not stated) | 7.41 | – | – | – | – | – |
| CCc1ccc(OCCNCCCCN2C(=O)C3CCCN3C2=O)cc1 (configuration not stated) | 6.13 | – | – | – | – | – |
| CC(C)c1ccccc1OCCNCCCCN1C(=O)C2CCCN2C1=O (configuration not stated) | 7.42 | < 6.00 | < 6.00 | < 6.00 | 6.59 | – |
| COc1ccc(OCCNCCCCN2C(=O)C3CCCN3C2=O)c2ccccc12 (configuration not stated) | 7.57 | 6.52 | < 6.00 | < 6.00 | < 6.00 | – |
| O=C1C2CCCN2C(=O)N1CCCCNCCOc1cccc2c1CCCC2 (configuration not stated) | 7.42 | < 6.00 | < 6.00 | < 6.00 | 7.31 | – |
| O=C1C2CCCN2C(=O)N1CCCCNCCOc1ccccc1C(F)(F)F (configuration not stated) | 6.29 | – | – | – | – | – |
| COc1ccccc1OCCNCCCCN1C(=O)C2CCCN2C1=O.Cl (configuration not stated) | 8.32 | < 6.00 | < 6.00 | < 6.00 | 6.57 | Activity (Mus musculus [13]): Active; Activity (Albumin): 25%; activity at 0.5 h, 10 µM (CYP2D6): 48%; half-life at up to 5 µM [1]: 3.95 h; CLint scaled at up to 5 µM [2]: 2.6 mL/min/kg; CLint scaled at up to 5 µM [3]: 145 mL/min/kg; half-life at up to 5 µM [4]: 0.162 h; minimal effective dose (Mus musculus [5]): 0.625 mg/kg; pEC50 [14]: 7.64 |
| COc1cc(COc2cc(N)c(Cl)cc2C(=O)CCC2CCN(CCNS(C)(=O)=O)CC2)cc(OC)c1 | – | – | 8.41 | – | – | – |
| O=C1C2CCCN2C(=O)N1CCCCNCCOc1ccc(-c2ccccc2)cc1 (configuration not stated) | < 6.00 | – | – | – | – | – |
| NCCc1c[nH]c2ccc(C(N)=O)cc12 | – | 8.74 | – | – | – | – |
| COc1cc(F)ccc1OCCNCCCCN1C(=O)C2CCCN2C1=O (configuration not stated) | 7.43 | < 6.00 | < 6.00 | < 6.00 | < 6.00 | – |
| N#Cc1ccc(OCCNCCCCN2C(=O)C3CCCN3C2=O)cc1 (configuration not stated) | < 6.00 | – | – | – | – | – |
| COc1ccc(OCCNCCCCN2C(=O)C3CCCN3C2=O)cc1 (configuration not stated) | < 6.00 | – | – | – | – | – |
| O=C1C2CCCN2C(=O)N1CCCCNCCOc1ccccc1Br (configuration not stated) | 7.21 | – | – | – | – | – |
| O=C1C2CCCN2C(=O)N1CCCCNCCOc1cccc(Br)c1 (configuration not stated) | 7.28 | < 6.00 | < 6.00 | < 6.00 | 6.29 | – |
